The results in this text go back to ChEMBL document CHEMBL1125384, “Inhibitors of sterol synthesis. 3 beta,25-dihydroxy-5 alpha-cholest-8(14)-en-15-one, an active metabolite of 3 beta-hydroxy-5 alpha-cholest-8(14)-en-15-one” (J Med Chem, 1992).

Assay [1] has as its target 3-hydroxy-3-methylglutaryl-coenzyme A reductase (Cricetulus griseus) (UniProt P00347). In words: % control of HMG-CoA reductase activity in CHO-K1 cells at a concentration of 0.1 uM.
In assay [2] the target is T1, 3-hydroxy-3-methylglutaryl-coenzyme A reductase (Homo sapiens) (UniProt P04035).
T1 sequence (whole entry): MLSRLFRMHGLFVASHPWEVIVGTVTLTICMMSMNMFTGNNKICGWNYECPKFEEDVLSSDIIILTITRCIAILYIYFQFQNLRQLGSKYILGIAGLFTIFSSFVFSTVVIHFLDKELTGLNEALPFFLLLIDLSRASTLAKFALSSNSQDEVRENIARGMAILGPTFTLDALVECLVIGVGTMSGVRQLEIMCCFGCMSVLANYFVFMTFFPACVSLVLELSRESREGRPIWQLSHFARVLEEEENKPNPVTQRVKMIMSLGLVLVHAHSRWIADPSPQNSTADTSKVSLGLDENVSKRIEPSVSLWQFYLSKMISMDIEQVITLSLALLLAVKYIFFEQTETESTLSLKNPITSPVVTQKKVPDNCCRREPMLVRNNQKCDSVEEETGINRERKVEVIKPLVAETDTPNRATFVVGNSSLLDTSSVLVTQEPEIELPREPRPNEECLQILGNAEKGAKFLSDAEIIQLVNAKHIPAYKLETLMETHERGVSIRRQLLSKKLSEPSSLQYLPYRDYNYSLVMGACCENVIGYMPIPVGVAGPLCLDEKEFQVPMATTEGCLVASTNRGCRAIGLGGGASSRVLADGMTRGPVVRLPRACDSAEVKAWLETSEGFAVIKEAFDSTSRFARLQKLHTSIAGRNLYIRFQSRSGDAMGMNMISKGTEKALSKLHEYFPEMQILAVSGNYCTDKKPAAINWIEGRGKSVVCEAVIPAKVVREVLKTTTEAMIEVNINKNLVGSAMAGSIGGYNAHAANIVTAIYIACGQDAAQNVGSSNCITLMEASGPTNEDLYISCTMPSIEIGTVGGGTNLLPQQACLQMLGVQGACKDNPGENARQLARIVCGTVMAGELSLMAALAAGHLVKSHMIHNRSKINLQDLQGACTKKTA
In words: % control of HMG-CoA reductase activity in CHO-K1 cells at a concentration of 2.5 uM. The format is cell-based. The settings on record: Cricetulus griseus. In outline: (§1)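 CHO-K1 cells were exposed to the sterol at 0.0–2.5 μM. HMG-CoA reductase specific activity was measured in pmol min⁻¹ mg⁻¹ protein and expressed as % of the activity in sterol-free control cells. Assays were run in triplicate, with variation given as SD.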

In assay [3] the target is T1, 3-hydroxy-3-methylglutaryl-coenzyme A reductase (Homo sapiens). In words: % control of HMG-CoA reductase activity in CHO-K1 cells at a concentration of 0.5 uM. The format is cell-based. Particulars: Cricetulus griseus. Summed up:
as §1

For assay [4], the target named is 3-hydroxy-3-methylglutaryl-coenzyme A reductase (Cricetulus griseus) (UniProt P00347). In words: % control of HMG-CoA reductase activity in CHO-K1 cells at a concentration of 0.0 uM.
3-hydroxy-3-methylglutaryl-coenzyme A reductase (Cricetulus griseus), sequence (P00347 whole entry, looked up): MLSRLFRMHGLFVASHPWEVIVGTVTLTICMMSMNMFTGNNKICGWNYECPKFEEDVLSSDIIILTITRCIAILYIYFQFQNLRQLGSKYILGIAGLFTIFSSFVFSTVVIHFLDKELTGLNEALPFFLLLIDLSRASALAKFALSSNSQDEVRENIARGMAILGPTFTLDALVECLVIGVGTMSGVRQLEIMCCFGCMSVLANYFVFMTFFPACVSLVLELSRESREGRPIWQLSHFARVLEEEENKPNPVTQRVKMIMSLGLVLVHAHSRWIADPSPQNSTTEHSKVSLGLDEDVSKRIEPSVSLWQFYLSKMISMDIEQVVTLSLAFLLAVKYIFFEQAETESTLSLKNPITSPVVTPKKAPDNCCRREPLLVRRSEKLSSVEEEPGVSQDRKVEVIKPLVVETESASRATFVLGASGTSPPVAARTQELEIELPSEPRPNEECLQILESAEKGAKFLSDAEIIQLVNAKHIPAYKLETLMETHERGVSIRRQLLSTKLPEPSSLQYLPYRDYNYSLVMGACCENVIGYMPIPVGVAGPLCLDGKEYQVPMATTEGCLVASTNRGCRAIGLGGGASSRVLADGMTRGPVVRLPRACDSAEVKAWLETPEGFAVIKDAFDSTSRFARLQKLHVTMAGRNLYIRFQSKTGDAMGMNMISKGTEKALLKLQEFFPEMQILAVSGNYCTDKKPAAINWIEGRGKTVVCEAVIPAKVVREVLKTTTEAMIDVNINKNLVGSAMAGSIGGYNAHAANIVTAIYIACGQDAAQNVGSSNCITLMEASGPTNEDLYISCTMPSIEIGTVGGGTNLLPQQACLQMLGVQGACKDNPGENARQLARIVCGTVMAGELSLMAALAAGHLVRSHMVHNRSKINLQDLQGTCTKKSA
In assay [5] the target is T1, 3-hydroxy-3-methylglutaryl-coenzyme A reductase (Homo sapiens). The assay can be described thus: % control of HMG-CoA reductase activity in CHO-K1 cells at a concentration of 0.25 uM. The format is cell-based. Particulars: Cricetulus griseus. In outline: as §1
The target is the same in assay [6]. The assay can be described thus: % control of HMG-CoA reductase activity in CHO-K1 cells at a concentration of 1.0 uM. Format: cell-based. The settings on record: Cricetulus griseus. In outline: as §1

Consider `C[C@H](CCCC(C)(C)O)C1CC(=O)C2=C3CCC4CC(O)CCC4(C)C3CCC21C` (some centres not stated), for which the Control in assay [1] stood at 63.4%; in assay [2] it was 21.5%; in assay [3], 32.2%; in assay [4], 100%; in assay [5] it was 33.5%; in assay [6] it was 34.2%.

In the case of `CC(C)CCC[C@@H](C)[C@H]1CC(=O)C2=C3CC[C@H]4C[C@@H](O)CC[C@]4(C)[C@H]3CC[C@@]21C`, the Control was 61.9% in assay [1]; 24.4% in assay [2]; 42.2% in assay [3]; 100% in assay [4]; 52.1% in assay [5]; 35.8% in assay [6].
